Test results as given in ChEMBL document CHEMBL3779799, “Antifibrotic and anticancer action of 5-ene amino/iminothiazolidinones” (Eur J Med Chem, 2016).
Calls of active or inactive are those of the source. The calls are words filed in the database; no cut-off is given here.

Legend:
[1] = Antioxidant activity assessed as inhibition of superoxide anion generation upto 10 uM measured for 3 mins by nitro blue tetrazolium assay; format: physicochemical; conditions: 0.05 h
Procedure, shortened: (§1)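 Cell-free superoxide generated by xanthine (1 mM) and xanthine oxidase (0.11 U/mL), with NBT (50 µM) as detector. Compounds in DMSO were tested up to 10 µM, with DMSO held at 0.1%. NBT reduction rate (dA560/dt) was read spectrophotometrically over 3 min from the linear part.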

HFL1 [2] = assay: Antifibrotic activity in HFL1 cells assessed as inhibition of cell viability after 48 hrs by sulforhodamine B assay; format: functional, cell-based; conditions: Homo sapiens, HFL1, 48 h
Procedure, shortened: (§2)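 HFL-1 human fetal lung fibroblasts (DMEM, 10% FCS, passages 14–18) seeded at 8000 cells/well, attached overnight, then exposed to a range of concentrations for 48 h in triplicate. Cells were fixed with TCA and stained with 0.4% SRB, bound dye was solubilized in Tris, and OD was read at 570 nm relative to control.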

HFL1 [3] = assay: Antifibrotic activity in HFL1 cells assessed as inhibition of cell viability at >1 uM after 48 hrs by sulforhodamine B assay relative to control; format: functional; conditions: Homo sapiens, HFL1, 48 h; procedure, shortened: as §2
NCI-H460 = assay: Cytotoxicity against human NCI-H460 cells assessed as cell growth at 10^-4 M after 48 hrs by sulforhodamine B assay relative to control; format: functional; conditions: NCI-H460, 48 h, read-out: Activity
Procedure, shortened: (§3)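 Cells were inoculated and preincubated 24–48 h, then exposed to a single dose of 10^-4 M for 48 h. SRB protein staining was the endpoint, and growth percent was calculated versus untreated controls.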

MCF7 = assay: Cytotoxicity against human MCF7 cells assessed as cell growth at 10^-4 M after 48 hrs by sulforhodamine B assay relative to control; format: functional; conditions: MCF7, 48 h, read-out: Activity; procedure, shortened: as §3
[4] = Cytotoxicity against human SF268 cells assessed as cell growth at 10^-4 M after 48 hrs by sulforhodamine B assay relative to control; format: functional; conditions: SF-268, 48 h, read-out: Activity; procedure, shortened: as §3
HFL1 [5] = assay: Antifibrotic activity in HFL1 cells assessed as reduction in cell proliferation at 0.1 to 1 uM after 150 hrs by xCelligence analysis; format: functional, cell-based; conditions: Homo sapiens
Procedure, shortened: (§4)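 HFL-1 cells were seeded at 20,000/well and monitored by real-time impedance (xCelligence). Compound or DMSO vehicle was added at ~30 h, once attachment was maximal, and cells were followed for another 150 h. P150 was taken as the signal difference between 30 h and 180 h; Pdot was the maximum slope of the curve.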

[6] = Cytotoxicity against human NCI60 cells assessed as cell growth at 10^-5 M after 48 hrs by sulforhodamine B assay relative to control; format: functional; conditions: NCI60, 48 h, read-out: Activity
Procedure, shortened: (§5)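 NCI ~60 human tumor cell line one-dose screen covering nine cancer types. Cells were preincubated 24–48 h, then exposed to compound at 10^-5 M for 48 h. SRB protein staining was the endpoint, and growth percent was calculated versus untreated control cells.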

[7] = Cytotoxicity against human RPMI8226 cells assessed as cell growth at 10^-5 M after 48 hrs by sulforhodamine B assay relative to control; format: functional; conditions: RPMI-8226, 48 h, read-out: Activity; procedure, shortened: as §5
NCI-H522 = assay: Cytotoxicity against human NCI-H522 cells assessed as cell growth at 10^-5 M after 48 hrs by sulforhodamine B assay relative to control; format: functional; conditions: NCI-H522, 48 h, read-out: Activity; procedure, shortened: as §5
[8] = Cytotoxicity against human UO31 cells assessed as cell growth at 10^-5 M after 48 hrs by sulforhodamine B assay relative to control; format: functional; conditions: UO-31, 48 h, read-out: Activity; procedure, shortened: as §5
HFL1 [9] = assay: Antifibrotic activity in HFL1 cells assessed as reduction in cell proliferation after 150 hrs by xCelligence analysis; conditions: Homo sapiens
[10] = Antioxidant activity assessed as inhibition of superoxide anion generation measured for 3 mins by nitro blue tetrazolium assay; format: physicochemical; conditions: for Emax: 0.05 h; procedure, shortened: as §1
HFL1 [11] = assay: Antifibrotic activity in HFL1 cells assessed as reduction in maximum rate of cell proliferation after 150 hrs by xCelligence analysis; format: functional, cell-based; conditions: Homo sapiens; procedure, shortened: as §4
[12] = Growth inhibition of human NCI60 cells after 48 hrs by sulforhodamine B assay; format: functional; conditions: NCI60, 48 h; for CC50: read-out: pLC50 (the source's name) (converted); for TGI: read-out: pTGI (converted)
Procedure, shortened: (§6)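 NCI ~60-cell-line panel with five 10-fold dilutions (10^-4 to 10^-8 M) and 48 h continuous exposure, using an SRB endpoint. Percentage growth was derived from time-zero, control and treated absorbances. Values are expressed as > or < when outside the tested range.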

[13] = Cytotoxicity against human SNB75 cells assessed as cell growth at 10^-5 M after 48 hrs by sulforhodamine B assay relative to control; format: functional; conditions: SNB-75, 48 h, read-out: Activity; procedure, shortened: as §5
[14] = Growth inhibition of human HOP62 cells after 48 hrs by sulforhodamine B assay; format: functional; conditions: HOP-62, 48 h
Procedure, shortened: (§7)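 NCI ~60-cell-line panel with five 10-fold dilutions (10^-4 to 10^-8 M) and 48 h continuous exposure, using an SRB endpoint. Percentage growth was derived from time-zero, control and treated absorbances. […] Values are expressed as > or < when outside the tested range.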

[15] = Growth inhibition of human HOP92 cells after 48 hrs by sulforhodamine B assay; format: functional; conditions: HOP-92, 48 h; procedure, shortened: as §7
[16] = Growth inhibition of human HCT116 cells after 48 hrs by sulforhodamine B assay; format: functional; conditions: HCT-116, 48 h; procedure, shortened: as §6
U-251 = assay: Growth inhibition of human U251 cells after 48 hrs by sulforhodamine B assay; format: functional; conditions: U-251, 48 h; procedure, shortened: as §7
MDA-MB-231 = assay: Growth inhibition of human MDA-MB-231 cells after 48 hrs by sulforhodamine B assay; format: functional; conditions: MDA-MB-231, 48 h; procedure, shortened: as §7
[17] = read-out: LC50 (the source's name)

## O=C(CC1SC(=Nc2cccc(O)c2)NC1=O)Nc1ccc(Br)cc1 (racemic)
[1]
  inhibition (INH): Not Active
HFL1 [2]
  IC50: 0.16 µM
HFL1 [3]
  Emax: 77.6%

## O=C1CS/C(=N\N=C/c2cccnc2)N1Cc1ccco1
HFL1 [2]
  IC50: 0.5 µM
HFL1 [3]
  Emax: 69.4%

## Cc1ccc2c(c1)/C(=C1/SC(N(C)c3ccc(O)cc3)=NC1=O)C(=O)N2
HFL1 [2]
  IC50: 0.07 µM
HFL1 [3]
  Emax: 31.3%
NCI-H460
  growth at 100 µM: 95%
MCF7
  growth at 100 µM: 89%
[4]
  growth at 100 µM: 74%

## COc1ccccc1NC(=O)CSc1nnc(/N=C2\NC(=O)CS2)s1
HFL1 [5]
  Activity: Active
[1]
  inhibition (INH): Not Active
HFL1 [2]
  IC50: 0.4 µM
HFL1 [3]
  Emax: 75%

## O=C(CC1SC(Nc2ccc(O)cc2)=NC1=O)c1ccc(F)cc1 (racemic)
HFL1 [2]
  IC50: 0.19 µM
HFL1 [3]
  Emax: 54.2%
NCI-H460
  growth at 100 µM: 62%
MCF7
  growth at 100 µM: 66%
[4]
  growth at 100 µM: 53%

## Cc1ccc(=O)n(-c2ccccc2)c1 [PIRFENIDONE]
[1]
  inhibition (INH): Not Active
HFL1 [2]
  IC50: 0.71 µM
HFL1 [3]
  Emax: 78.5%
[6]
  growth at 10 µM: 96.3%
[7]
  growth at 10 µM: 76%
NCI-H522
  growth at 10 µM: 79.8%
[8]
  growth at 10 µM: 76.9%
HFL1 [9]
  Activity: Dose-dependent effect

## O=C1CS/C(=N/N=C/c2cccnc2)N1
HFL1 [2]
  IC50: 0.81 µM
HFL1 [3]
  Emax: 92.1%

## O=C1N=C(Nc2ccc(O)cc2)S/C1=C1\C(=O)Nc2ccccc21
NCI-H460
  growth at 100 µM: 96%
MCF7
  growth at 100 µM: 108%
[4]
  growth at 100 µM: 118%

## CC(=C/c1ccccc1)/C=C1\SC(N(C)c2ccc(O)cc2)=NC1=O
[10]
  IC50: 3.4 µM
  Emax: 55%
HFL1 [11]
  Activity: Dose-dependent effect
HFL1 [2]
  IC50: 0.01 µM
HFL1 [3]
  Emax: 34%
HFL1 [9]
  Activity: Dose-dependent effect

## Cc1cc(O)c(C(C)C)cc1NC1=NC(=O)S/C1=C\c1ccc(Cl)cc1
HFL1 [2]
  IC50: 0.03 µM
HFL1 [3]
  Emax: 75.5%

## O=C1N=C(Nc2ccc(O)cc2)S/C1=C\c1ccc(Cl)cc1
HFL1 [2]
  IC50: 0.02 µM
HFL1 [3]
  Emax: 46.1%
HFL1 [9]
  Activity: Dose-dependent effect

## COc1ccccc1NC(=O)CSc1nnc(NC2=NC(=O)/C(=C/c3ccc(Cl)cc3)S2)s1
HFL1 [2]
  IC50: 0.04 µM
HFL1 [3]
  Emax: 17.4%

## O=C1N=C(Nc2nccs2)S/C1=C1\C(=O)Nc2ccc(Br)cc21
[10]
  IC50: 0.38 µM
  Emax: 67.4%
[12]
  GI50: 95.5 µM
  CC50: 100 µM
  TGI: 100 µM

## COc1ccc(-c2nnc(/N=C3\NC(=O)CS3)o2)cc1
[10]
  IC50: 0.29 µM
  Emax: 81.8%
HFL1 [5]
  Activity: Active
HFL1 [2]
  IC50: 0.47 µM
HFL1 [3]
  Emax: 84.6%
[6]
  growth at 10 µM: 102%
[13]
  growth at 10 µM: 71.9%

## CCC1S/C(=N\N=C/c2cccnc2)N(Cc2ccco2)C1=O (mixture of isomers)
HFL1 [2]
  IC50: 0.21 µM
HFL1 [3]
  Emax: 44.7%

## CC1S/C(=N/N=C/c2cccnc2)NC1=O (racemic)
[10]
  IC50: 1.96 µM
  Emax: 35.8%
HFL1 [2]
  IC50: 0.83 µM
HFL1 [3]
  Emax: 84.6%

## CCOc1cc(/C=C2\SC(Nc3nc4ccc(C)cc4s3)=NC2=O)ccc1O
[10]
  IC50: 6.8 µM
  Emax: 38.7%
HFL1 [2]
  IC50: 0.01 µM
HFL1 [3]
  Emax: 48.1%

## CN(C1=NC(=O)/C(=C/C(Cl)=C/c2ccc([N+](=O)[O-])cc2)S1)c1ccc(O)cc1
[10]
  IC50: 0.96 µM
  Emax: 47.4%

## O=C1N=C(Nc2ccc(O)cc2)S/C1=C\C=C/c1ccccc1
NCI-H460
  growth at 100 µM: 140%
MCF7
  growth at 100 µM: 124%
[4]
  growth at 100 µM: 103%

## C=CCN1C(=O)/C(=C2/C(=O)Nc3ccccc32)S/C1=N\c1nccs1
[10]
  IC50: 1.32 µM
  Emax: 86.5%
HFL1 [5]
  Activity: Active
HFL1 [2]
  IC50: 0.09 µM
HFL1 [3]
  Emax: 65.9%
NCI-H460
  growth at 100 µM: 49%
MCF7
  growth at 100 µM: 76%
[4]
  growth at 100 µM: 82%

## COc1ccc(/C=C2\SC(Nc3nnc(SCC(=O)Nc4ccc(Cl)cc4)s3)=NC2=O)cc1
[10]
  IC50: 0.81 µM
  Emax: 86.4%
HFL1 [2]
  IC50: 0.16 µM
HFL1 [3]
  Emax: 53.8%

## NS(=O)(=O)c1ccc(NC2=NC(=O)C(CC(=O)Nc3ccc(Br)cc3)S2)cc1 (racemic)
NCI-H460
  growth at 100 µM: 88%
MCF7
  growth at 100 µM: 24%
[4]
  growth at 100 µM: 45%
[12]
  GI50: 58.9 µM
  CC50: 97.7 µM
  TGI: 89.1 µM
[14]
  GI50: 15.6 µM
  TGI: 31.7 µM
[14]; [17]
  CC50: 64.3 µM
[15]
  GI50: 24.3 µM
  TGI: 58.3 µM
[15]; [17]
  CC50: > 100 µM
[16]
  GI50: 21.8 µM
  TGI: 43.5 µM
[16]; [17]
  CC50: 86.7 µM
U-251
  GI50: 20.7 µM
  LC50 (concentration killing 50% of cells): 94.3 µM
  TGI: 44.2 µM
MDA-MB-231
  GI50: 18.5 µM
  TGI: 38.2 µM
MDA-MB-231; [17]
  CC50: 78.6 µM

## O=C1N=C(Nc2ccc(Cl)cc2)/C(=C/c2cccs2)S1
HFL1 [5]
  Activity: Active
HFL1 [11]
  Activity: Dose-dependent effect
[1]
  inhibition (INH): Not Active
HFL1 [2]
  IC50: 0.57 µM
HFL1 [3]
  Emax: 79%

## CC(/C=N/N=C1\SC(CC(=O)Nc2cccc(C(F)(F)F)c2)C(=O)N1Cc1ccco1)=C\c1ccccc1 (mixture of isomers)
HFL1 [2]
  IC50: 0.03 µM
HFL1 [3]
  Emax: 44.3%
HFL1 [9]
  Activity: Dose-dependent effect
